# High-throughput results as filed in PubChem.
# FN deposition inh: fibronectin deposition inhibition; 350,000 tested, 0.086% active; AH1F fibroblasts, Alexa488-fibronectin deposition fluorescence, overnight; inhibition, % at 12.6 µM; AID 743247;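 active = mean inhibition across replicates of 30% or more, regardless of how many single replicates reach that level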;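 also: positive control wells lacked labelled fibronectin entirely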
#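 Material – AH1F fibroblast monolayer, labelled fibronectin deposition · Reagent – labelled fibronectin 24 nM · Timing – 1 h adhesion, overnight exposure · Measured by – fluorescence at 485 nm excitation, 525 nm emission · Read-out – inhibition of fibronectin deposition signal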
# RAD54 inh: inhibitors of human RAD54 branch migration. RAD54 Holliday junction branch migration, FAM/BHQ fluorescence. inhibition, % at 10.4 µM. 360,000 tested, 0.14% active. AID 602329;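 active = mean normalized replicate activity at least 40 and at least half of replicates scoring 40 or more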;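 also: 0% = median of neutral control wells and 100% = median of positive control wells; inhibitors cause a drop in the FAM fluorescence signal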
# RAD52 anneal inh: RAD52 (human) annealing inhibition; inhibition, % at 18.7 µM; recombinant RAD52 DNA annealing, FRET fluorescence; P43351; 360,000 tested, 0.46% active;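 active = every replicate showing at least 50% inhibition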
# Target sequence (P43351 whole entry, looked up): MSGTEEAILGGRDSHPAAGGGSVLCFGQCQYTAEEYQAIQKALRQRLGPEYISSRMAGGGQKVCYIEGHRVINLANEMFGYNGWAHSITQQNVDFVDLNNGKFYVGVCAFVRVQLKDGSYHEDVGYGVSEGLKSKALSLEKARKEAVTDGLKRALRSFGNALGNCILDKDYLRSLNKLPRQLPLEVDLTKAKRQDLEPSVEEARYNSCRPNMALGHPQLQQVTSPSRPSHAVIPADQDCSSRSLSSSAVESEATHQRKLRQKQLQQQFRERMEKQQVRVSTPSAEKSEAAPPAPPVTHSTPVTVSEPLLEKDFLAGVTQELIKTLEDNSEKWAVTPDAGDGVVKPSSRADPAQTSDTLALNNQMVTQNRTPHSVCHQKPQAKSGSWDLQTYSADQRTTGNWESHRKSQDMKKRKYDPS
# PAX8 inh HTS: lowers PAX8-driven luciferase in RMG-I cells. RMG-I TPO-luciferase reporter, SteadyGlo, 24 h. inhibition, % at 12.6 µM. 360,000 tested, 1.2% active;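 active = mean replicate inhibition at least 60% with every replicate also reaching 60%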;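 also: luciferase light reporting Pax8 driven TPO promoter activity; plate controls were median of neutral control wells for no effect and mitoxantrone controls for full effect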
# * hit, by the source's call; . = no result shown; ! = not active in a repeat. In the library only some 1.3% were active in any assay of this set; here they are far more common.
SMILES,FN deposition inh,RAD54 inh,RAD52 anneal inh,PAX8 inh HTS
COc1ccccc1C(C[N+](=O)[O-])c1c(N)n(C)c(=O)n(C)c1=O (centres undefined),3,0,-8,64*
COc1ccc(-c2cc(C(F)(F)F)nc(S(=O)(=O)CCCC(=O)Nc3cccc(O)c3)n2)cc1OC,8,12,0,63*
C/C(=N\NC(=O)c1nn(C)cc1Br)c1ccc(NC(=O)c2ccncc2)cc1,-1,10,-9,87*
C[C@H]1CCCCO[C@H](CN(C)C(=O)Nc2ccc3c(c2)OCO3)[C@@H](C)CN([C@@H](C)CO)C(=O)c2cc(NC(=O)Nc3ccc(C(F)(F)F)cc3)ccc2O1,5,-7,-8,.
COc1ccc(NC(=O)Nc2ccc3c(c2)C(=O)N([C@@H](C)CO)C[C@@H](C)[C@@H](CN(C)CC2CCCCC2)OCCCC[C@@H](C)O3)cc1,.,11,-13,77*
O=c1[nH]c2ccccc2cc1CN(Cc1cccnc1)S(=O)(=O)c1ccc(Cl)cc1,-5,15,-17,21
O=C1O[C@@H](c2ccccc2)[C@@H](c2ccccc2)N2[C@@H](c3ccccc3OCCO)[C@]3(C(=O)Nc4ccc(C#CCCO)cc43)[C@@H](C(=O)N3CCCCCCC3)[C@H]12,.,-3,73*,93*
CCOc1cc(C(=O)NC)cc(Br)c1OCc1ccccc1,4,-2,-6,6
CCCCNC(=O)C(Sc1ccccc1)c1ccccc1 (centres undefined),-2,-7,0,145*
Nc1ncnc2c(C3OC(CO)C(O)C3O)scc12 (centres undefined),7,.,5,114*
O=C(NCc1cccnc1)/C(=C\c1ccc(-c2ccc(Cl)c(Cl)c2)o1)S(=O)(=O)c1ccccc1,31*,-1,-39,91*
COc1ccc2[nH]c3c(c2c1)CCN1C(=O)C(CC(=O)NCCCN(C)C)C[C@H](C(=O)N2CCCCC2)[C@@]31CCc1ccccc1 (some centres undefined),37*,8,24,-9
COc1ccc(C(=O)CCN2CCN(c3ccccc3F)CC2)cc1,10,.,-1,78*
O=C(Nc1cccc(NC(=O)c2sc3ccccc3c2Cl)c1)c1ccco1,-3,.,-15,-56
N#Cc1ccc(C(=O)Nc2nc3ccccc3[nH]2)cc1,9,11,-3,-149
COC(=O)[C@@]1(Sc2ccc(C)cc2)CC(=O)N(c2ccccc2)[C@@H]1c1ccccc1,7,.,-12,65*
CCc1ccc(OCC(=O)NC(NC(=S)Nc2ccccc2C)C(Cl)(Cl)Cl)cc1 (centres undefined),-1,1,-12,116*
Oc1ccccc1C=NC(c1ccccc1)C(O)c1ccccc1 (centres undefined),.,0,.,.
C[C@H](CO)N1C[C@H](C)[C@@H](CN(C)C(=O)NC2CCCCC2)Oc2cc(-c3cccnc3)ccc2S1(=O)=O,-23,8,-7,-12
CN1CCN(C(=O)C2=C[C@H](C3CCCCC3)C[C@H](OCc3ccc(CO)cc3)O2)CC1,-16,-4,11,2
COc1ccccc1-c1ccc2c(c1)[C@@H]1[C@@H](CCN1C(=O)C1CCCCC1)[C@@H](CO)N2,.,16,-52,105*
O=C(CSc1nnc(-c2ccncc2)n1CC1CCCO1)Nc1cccc(O)c1 (centres undefined),6,-7,.,.
C[C@H]1CN([C@@H](C)CO)C(=O)c2c(c3ccccc3n2C)-c2ccccc2CO[C@H]1CN(C)S(=O)(=O)c1ccc(C(F)(F)F)cc1,-3,.,7,85*
C[C@@H]1CCCCO[C@@H](CN(C)CC2CCCCC2)[C@@H](C)CN([C@H](C)CO)C(=O)c2cc(NC(=O)Nc3ccccc3)ccc2O1,16,0,-3,-2
C[C@H](NC(=O)C[C@@H]1CC[C@@H]2[C@H](COC[C@H](O)CN2Cc2cc(F)ccc2F)O1)c1ccccc1,-2,8,-5,10
SMILES,FN deposition inh,RAD54 inh,RAD52 anneal inh,PAX8 inh HTS
Cc1cc(C)cc(C(=O)NC(CC(N)=O)c2ccc(NC3CCCCCCCCCCC3)c([N+](=O)[O-])c2)c1 (centres undefined),3,4,-21,-3
COC(=O)c1ccc(CNC(=O)CC[C@H]2O[C@@H](n3cc(C)c(=O)[nH]c3=O)C[C@@H]2O)cc1,3,1,-16,6
C[C@@H]1CCCCO[C@H](CN(C)Cc2ccc(C(F)(F)F)cc2)[C@H](C)CN([C@@H](C)CO)C(=O)c2cc(NC(=O)Cc3ccccc3)ccc2O1,3,1,-35,65*!
Cn1nc(-c2ccc(Cl)cc2)c2cc(C(=O)NCCCN3CCCC3)sc21,-3,45,46,5
CC1(C)CC(=O)C=C(C#CC2(O)CCCCC2)C1,14,1,-13,109*
Cn1nnnc1Sc1ncnc2scc(-c3ccccc3C(F)(F)F)c12,-4,-10,-8,49
COc1ccc(S(=O)(=O)Nc2ccc3c(c2)C(=O)N([C@H](C)CO)C[C@H](C)[C@@H](CN(C)S(=O)(=O)c2ccc(F)cc2)OCCCC[C@H](C)O3)cc1,.,-3,-48,76*
COc1ccc([Si](C)(C)[C@H]2[C@H](CCO)O[C@@]3(C(=O)N(Cc4ccccc4)c4ccc(N5CCC5=O)cc43)[C@@H]2C)cc1,.,8,11,110*
C[C@H](CO)N1C[C@H](C)[C@H](CN(C)CC2CCCCC2)OCCCC[C@H](C)Oc2ccc(NC(=O)Nc3ccccc3)cc2C1=O,6,17,4,97*
CCCCN(C)C(=O)c1cc2cc3ccc(OC)cc3nc2o1,6,-3,-27,-79
CN(C)CCCN(C(=O)COc1ccccc1)c1nc2ccc(F)cc2s1,-3,.,13,1
COc1cccc(NC(=O)N2CC(=O)N3[C@H](CO)[C@@H](c4ccc(Br)cc4)[C@H]3C2)c1,.,.,-21,.
Cc1cccc(S(=O)(=O)N2C[C@@H](O)COC[C@@H]3O[C@@H](CC(=O)Nc4ccc(-c5ccccc5)cc4)CC[C@H]32)c1,-9,0,9,84*
COCC#Cc1cnc2c(c1)C(=O)N([C@@H](C)CO)C[C@H](C)[C@H](CN(C)S(C)(=O)=O)O2,.,5,3,-9
C[C@H](CO)N1C[C@H](C)[C@@H](CN(C)S(=O)(=O)c2ccc(-c3ccccc3)cc2)OCc2cn(nn2)CCCC1=O,-1,0,-10,76*!
O=C(Nc1ccc2ccccc2c1)c1cnccn1,.,6,.,.
Cc1noc(C)c1NC(=O)Nc1cccc2c1O[C@@H](CN(C)S(=O)(=O)c1ccc(F)cc1)[C@H](C)CN([C@@H](C)CO)C2=O,.,2,-7,.
CC1CCCN(c2ncnc3c2cnn3-c2ccc(Cl)cc2)C1 (centres undefined),4,-9,2,76*
CC(C)Cn1c([N+](=O)[O-])nc2c1c(=O)[nH]c(=O)n2C,0,-16,-4,78*
C[C@@H]1CN([C@H](C)CO)C(=O)c2cc(NC(=O)Nc3ccc(C(F)(F)F)cc3)ccc2O[C@@H](C)CCCCO[C@@H]1CN(C)C(=O)c1ccccc1,.,1,-12,88*
Cc1ccc(S(=O)(=O)Nc2ccc3c(c2)C(=O)N([C@H](C)CO)C[C@@H](C)[C@H](CN(C)S(=O)(=O)c2ccccc2)OCCCC[C@H](C)O3)cc1,9,0,-8,80*
CCC(=O)c1cc2c(C)cc(=O)oc2c(C)c1OC(=O)C(C)C,5,.,0,72*
COC(=O)C1=C(C)N(Cc2ccc(C(F)(F)F)cc2)C(=NCc2ccccc2)NC1c1cccc(F)c1 (centres undefined),17,.,-11,101*
COc1cc(CN2C[C@@H]3N[C@H](C2)C3c2ccc(-c3ccncc3)cc2)cc(OC)c1 (some centres undefined),14,.,11,1
O=C(NCc1ccccc1)OC1CC2CC1[C@H]1CCCCN1C2=O (some centres undefined),-6,.,-7,-21
CCN(CC)S(=O)(=O)c1ccc(N2CCOCC2)c(NC(=O)C(=O)c2c(-c3ccccc3)cc3ccccn23)c1,-4,1,.,.
COc1ccccc1C#Cc1ccc([C@@H]2[C@@H](CO)N3CCCCN(C(=O)C4CCCC4)C[C@@H]23)cc1,.,-8,27,22
CCC(=O)N1c2ccc(S(=O)(=O)CCC(=O)N3CCn4c3nc3ccccc34)cc2CC1C (centres undefined),-3,-5,.,106*
COc1cccc(/C=N/Nc2nc(Nc3ccc([N+](=O)[O-])cc3)nc(N3CCCC3)n2)c1O,11,5,-6,95*
